Series [1] is described as follows: Cytotoxicity against human HTB-54 cells after 72 hrs by MTT assay. Format: functional. The following applies: HTB-54, 72 h; for CC50: read-out: LC50 (the source's name). Summed up:
(§1)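 CCRF-CEM, HT-29, PC-3 and HTB-54 cells grown in RPMI 1640 with 10% foetal calf serum, 2 mM L-glutamine, penicillin/streptomycin, 10 mM HEPES (pH 7.4). Five concentrations, 0.01–100 μM, 72 h at 37 °C, 5% CO2; MTT read-out. GI50, TGI and LC50 versus untreated controls; at least 3 independent experiments in quadruplicate.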
In general terms: Formazan colour is commonly taken as a measure of viable cells.

Series [2] can be described thus: Cytotoxicity against human 184B5 cells after 72 hrs by MTT assay. Format: cell-based. The following applies: for GI50 at 72 h: 184B5 cells; for LC50 / TGI: 184b5, 72 h. Summed up:
(§2)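 Non-malignant lines: 184B5 (normal breast) in Hams F-12/DMEM (50:50) with published supplements; BEAS-2B (bronchial epithelium) in Hams F-12/DMEM (50:50) with 10% foetal calf serum, 2 mM L-glutamine, penicillin/streptomycin. Compounds at five concentrations, 0.01–100 μM, 72 h, 37 °C, 5% CO2; MTT read-out. GI50, TGI, LC50 relative to untreated controls; ≥3 independent experiments in quadruplicate.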

A further series relates to HT-29. Nature of the series: Cytotoxicity against human HT-29 cells after 72 hrs by MTT assay. Format: functional. Particulars: HT-29, 72 h. Put shortly:
as §1

Another series relates to MCF7. Nature of the series: Cytotoxicity against human MCF7 cells after 72 hrs by MTT assay. Particulars: MCF7, 72 h; for CC50: read-out: LC50 (the source's name). It is filed as functional. Put shortly:
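MCF-7 cells grown in EMEM with 10% foetal calf serum, 2 mM L-glutamine, 100 units/mL penicillin, 100 µg/mL streptomycin. Exposed to five concentrations between 0.01 and 100 μM for 72 h, 37 °C, humidified 5% CO2; MTT read-out. GI50, TGI, LC50 relative to untreated controls; ≥3 independent experiments in quadruplicate.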

In the next series the test system is CCRF-CEM. Nature of the series: Cytotoxicity against human CCRF-CEM cells after 72 hrs by MTT assay. Format: functional. Summed up: as §1
A short description of series [3]: Cytotoxicity against human BEAS2B cells after 72 hrs by MTT assay. Particulars: for GI50 at 72 h: BEAS2B cells; for LC50 / TGI: beas-2b, 72 h. Format: cell-based, BEAS-2B. Summed up:
as §2

Series [4] in a line: Antioxidant activity assessed as ABTS radical scavenging activity at 0.1 mg/ml after 6 mins. It is filed as physicochemical. The following applies: 0.1 h. Summed up:
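Diluted with 50% ethanol to A741 0.700 ± 0.02. A741 decrease read after 6 min against a 50% ethanol blank. % scavenged relative to a vehicle-plus-radical control. Quadruplicate.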

Series [5] in a line: Antioxidant activity assessed as DPPH radical scavenging activity at 0.5 mg/ml after 180 mins. It is filed as physicochemical. The following applies: 3 h. Put shortly: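 Compounds in absolute ethanol, serially diluted from 1 mg/mL, mixed 1:1 with […] in ethanol. Final range 0.016–0.5 mg/mL, 6 concentrations. Incubated at 37 °C in the dark, with decolourisation followed at 517 nm at several time intervals. % scavenged = (A vehicle control − A sample)/A control × 100. Quadruplicate; mean ± SD.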
(DPPH is a stable violet radical that fades when it is reduced.)

A short description of series [6]: Antioxidant activity assessed as ABTS radical scavenging activity by measuring Trolox equivalent antioxidant capacity after 6 mins. It is filed as physicochemical. Particulars: 0.1 h. Put shortly: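 ABTS dissolved in deionized water at 1 mg/mL, oxidised to radical cation with potassium persulfate (2.45 mM final), kept overnight at room temperature in dark, then diluted with 50% ethanol to A741 = 0.700 ± 0.02. Compound (1 mg/mL ethanol stock) added 1:10 (0.1 mg/mL); A741 decrease read after 6 min against 50% ethanol blank. Trolox positive control; quadruplicate; TEAC from calibration curve.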

Series [7] can be described thus: Cytotoxicity against human PC3 cells after 72 hrs by MTT assay. Format: functional. Particulars: PC-3, 72 h. Summed up:
as §1

Molecules are shown by their SMILES.

One may read the GI50 as the concentration that inhibits growth by half. By TGI is commonly meant the concentration giving total growth inhibition. The low end stands for greater sensitivity of the cells, the high end for lower sensitivity of the cells. By LC50 is commonly meant the concentration lethal to half of the exposed cells or organisms. For `CCCCOC(=O)Nc1ccc([Se]C#N)cc1`, the GI50 in series [1] worked out at 17.2 µM; in the series on HT-29, 8.1 µM; with MCF7, 6.6 µM; in the series on CCRF-CEM, 6.5 µM; in series [7], 12.4 µM. Moreover, the TGI in series [1] was 43.4 µM; in [2], 14.5 µM; with HT-29 it was 31.3 µM; in the series on MCF7 it was 20.2 µM; in the series on CCRF-CEM it was 27.9 µM; in [3], 12.2 µM. This compound also returned a TGI in [7] of 40.8 µM. Besides, the CC50 in series [1] was 69.5 µM; in the series on MCF7, 59.7 µM. The GI50 at 72 h in [2] turned out to be 5.3 µM; in series [3], 5 µM. The LC50 in [2] turned out to be 56.8 µM; in the series on HT-29, 63.7 µM; in the series with CCRF-CEM it was 63.5 µM; in series [3], 54.5 µM. Moreover, the “inhibition (INH)” value in series [4] is on record as 12.6%; in [5], 6.6%. For the same compound, the Activity in series [6] was found to be 6.77 µg/µL. Also, the LC50 (concentration causing 50% net cell kill) in [7] was 69.3 µM.
In the case of `C=CCOC(=O)Nc1ccc([Se][Se]c2ccc(NC(=O)OCC=C)cc2)cc1`, the GI50 was 29.8 µM in series [1]; 25.9 µM in the series on HT-29; 20.8 µM with MCF7; 4.6 µM in the series on CCRF-CEM; 25 µM in series [7]. Also, the TGI came out at 56.6 µM in series [1]; 21.5 µM in series [2]; 52.7 µM in the series with HT-29; 47.2 µM with MCF7; 8.7 µM in the series on CCRF-CEM; 42.9 µM in series [3]. For the same compound, in series [7], total growth inhibition (TGI) required 49.9 µM. The values for the CC50 (in series [1]; in the series with MCF7) were 83.3 µM and 73.6 µM, respectively. Moreover, the values for the GI50 at 72 h in series [2] and in series [3] were 6.4 µM and 14.3 µM, respectively. The LC50 is 60.4 µM in series [2], 79.5 µM with HT-29, 46.9 µM in the series on CCRF-CEM and 71.4 µM in series [3]. The “inhibition (INH)” value in series [4] was determined as 10.9%; in series [5], 30%. For the same compound, in series [6], the Activity is 5.5 µg/µL. In [7], this compound displayed an LC50 (concentration causing 50% net cell kill) of 74.7 µM.
For `CCOC(=O)Nc1ccc([Se][Se]c2ccc(NC(=O)OCC)cc2)cc1`, the GI50 in series [1] is 31.2 µM; in the series on HT-29, 26 µM; in the series on MCF7 it was 9.9 µM; in the series with CCRF-CEM it was 24.6 µM; in series [7], 28.8 µM. Further, the TGI in series [1] is 56.6 µM; in series [2] it was 16.7 µM; with HT-29, 51.1 µM; with MCF7, 39 µM; with CCRF-CEM it was 49.5 µM; in [3], 44 µM. Further, in [7], the TGI was 52.2 µM. Also, the CC50 in series [1] is 82 µM; in the series on MCF7, 68.3 µM. The figures for the GI50 at 72 h in [2] and in series [3] were 5.7 µM and 16.1 µM, respectively. Moreover, the LC50 in series [2] is 58.7 µM; with HT-29 it was 76.1 µM; in the series on CCRF-CEM, 74.3 µM; in series [3] it was 71.9 µM. Moreover, the “inhibition (INH)” value in [4] was determined as 21.3%; in series [5], 37%. Besides, the Activity in series [6] was found to be 13.6 µg/µL. The LC50 (concentration causing 50% net cell kill) in series [7] worked out at 75.7 µM.
Turning to `CCCCOC(=O)Nc1ccc([Se][Se]c2ccc(NC(=O)OCCCC)cc2)cc1`, the GI50 in [1] was 35.2 µM; in the series with HT-29 it was 27.6 µM; in the series with MCF7, 17.3 µM; in the series with CCRF-CEM it was 16.7 µM; in [7], 28.6 µM. Also, the TGI in [1] came out at 57.3 µM; in series [2], 26 µM; in the series with HT-29, 55 µM; in the series on MCF7 it was 46.3 µM; with CCRF-CEM it was 44.5 µM; in series [3] it was 49.6 µM. Further, in [7], the total growth inhibition concentration (TGI) stood at 52.5 µM. The CC50 worked out at 79.4 µM in [1] and 75.2 µM in the series with MCF7. Further, the GI50 at 72 h in [2] was determined as 7.2 µM; in series [3], 24.2 µM. Further, the LC50 is 63.1 µM in series [2], 82.4 µM with HT-29, 72.3 µM in the series with CCRF-CEM and 75 µM in [3]. For the same compound, the figures for the “inhibition (INH)” value in series [4] and in [5] were 7.3% and 36.1%, respectively. Besides, the Activity in [6] is 2.67 µg/µL. In series [7], this compound showed an LC50 (concentration causing 50% net cell kill) of 76.4 µM.
As for `CCCOC(=O)Nc1ccc([Se][Se]c2ccc(NC(=O)OCCC)cc2)cc1`, the GI50 in series [1] was 48.5 µM; with HT-29, 18.3 µM; in the series with MCF7 it was 31.7 µM; in the series with CCRF-CEM, 4.3 µM; in series [7], 18.4 µM. Also, the TGI in series [1] turned out to be 68.4 µM; in series [2], 24.5 µM; with HT-29, 47.2 µM; with MCF7, 55.8 µM; with CCRF-CEM, 8.8 µM; in series [3], 43.3 µM. In addition, total growth inhibition in series [7] (TGI) required 45 µM. The CC50 in [1] came to 88.3 µM; in the series with MCF7 it was 80 µM. For the same compound, the results for the GI50 at 72 h in series [2] and in series [3] were 7.2 µM and 14.4 µM, respectively. For the same compound, the LC50 turned out to be 62 µM in [2], 76.1 µM in the series with HT-29, 49.1 µM with CCRF-CEM and 72.2 µM in [3]. Moreover, the results for the “inhibition (INH)” value in [4] and in [5] were 22.5% and 52.4%, respectively. In [6], the Activity was determined as 14.5 µg/µL. The compound also gave an LC50 (concentration causing 50% net cell kill) in [7] of 71.5 µM.
In the case of `N#C[Se]c1ccc(NC(=O)Oc2ccc(F)cc2)cc1`, the GI50 in series [1] turned out to be 25 µM; with HT-29 it was 8.8 µM; in the series with MCF7, 8.3 µM; with CCRF-CEM, 12.6 µM; in [7], 11.8 µM. The TGI in series [1] was found to be 48.4 µM; in series [2] it was 29.5 µM; in the series on HT-29 it was 37.6 µM; in the series on MCF7 it was 33.3 µM; in the series on CCRF-CEM, 41.9 µM; in series [3], 45.6 µM. Total growth inhibition in series [7] (TGI) required 40.4 µM. Also, the CC50 in series [1] amounted to 71.9 µM; in the series with MCF7 it was 65.7 µM. In addition, the results for the GI50 at 72 h in series [2] and in series [3] were 6.9 µM and 19.8 µM, respectively. Also, the 50% lethal concentration (LC50) in [2] worked out at 64.4 µM; with HT-29, 66.5 µM; in the series on CCRF-CEM, 71.1 µM; in [3] it was 71.4 µM. The “inhibition (INH)” value in [4] is on record as over 25%. In addition, the Activity in series [6] was 20.8 µg/µL. The same compound had an LC50 (concentration causing 50% net cell kill) in [7] of 69 µM.
As for `N#C[Se]c1ccc(NC(=O)Oc2ccccc2)cc1`, the GI50 in series [1] was found to be 26.2 µM; with HT-29 it was 11.7 µM; with MCF7 it was 4 µM; in the series on CCRF-CEM it was 22.9 µM; in [7] it was 9.1 µM. For the same compound, the TGI in series [1] worked out at 50.2 µM; in [2], 22.7 µM; in the series with HT-29 it was 41.7 µM; in the series on MCF7, 35.9 µM; in the series on CCRF-CEM, 48 µM; in series [3] it was 38.2 µM. In addition, in series [7], net growth stopped (TGI) at 37.5 µM. Further, the CC50 in [1] stood at 74.4 µM; in the series with MCF7, 67.8 µM. Besides, the GI50 at 72 h in [2] is 0.4 µM; in series [3] it was 8.9 µM. Also, the LC50 in [2] worked out at 61.2 µM; in the series with HT-29, 71.7 µM; in the series on CCRF-CEM it was 73.2 µM; in series [3], 69.3 µM. Further, the entries for the “inhibition (INH)” value in series [4] and in series [5] were over 25% and 19.3%, respectively. Moreover, the Activity in series [6] worked out at 29 µg/µL. Also, in series [7], the LC50 (concentration causing 50% net cell kill) is 68 µM.

The values above are taken from ChEMBL document CHEMBL3399918, “In vitro radical scavenging and cytotoxic activities of novel hybrid selenocarbamates” (Bioorg Med Chem, 2015).
